Published values collected from several papers.
Protocols differ between the studies behind these lines.
ALK: ALK tyrosine kinase receptor (ALK, Homo sapiens, UniProt Q9UM73)

Compound | target | read-out | mode | method | concentration | measurement | result
CC(C)(C)c1cc(C=C(C#N)C#N)cc(Br)c1O | ALK | enzyme activity | inhibitor | – | 0.5 µM | remaining activity | 97.9%
C#Cc1n[nH]c2c(-c3cn([C@@H](C)c4ccccc4)c(=O)[nH]c3=O)cc(F)cc12 | ALK | enzyme activity | inhibitor | – | 0.1 µM | inhibition | 7.7%
Cc1nn(C)cc1-c1nc2c(N3CCN(Cc4ccc(Cl)cc4)CC3)c(Cl)cnc2[nH]1 | ALK | binding | – | competition with immobilised ligand | 1 µM | remaining binding | 100%
Cn1cncc1[C@](O)(COc1ccc(C#N)cc1-c1ccc(OC(F)(F)F)cc1)c1ccc(C#N)cc1 | ALK tyrosine kinase receptor (ALK, Homo sapiens, UniProt Q9UM73, C1156Y) | cell-free assay | – | competition with immobilised ligand | 1 µM | remaining binding | 92%
COc1cc(Nc2ncc(F)c(Nc3ccc4c(n3)NC(=O)C(C)(C)O4)n2)cc(OC)c1OC | ALK | binding | – | competition with immobilised ligand | 10 µM | inhibition | 99%
C#Cc1n[nH]c2c(-c3cn(C(C)c4ccccn4)c(=O)[nH]c3=O)cc(F)cc12 (stereo not drawn) | ALK | enzyme activity | inhibitor | – | 1 µM | inhibition | 11.2%
O=c1[nH]c2ccccc2n1C1CCN(Cc2ccc(-c3[nH]c4cc5ncnc5cc4nc3-c3ccccc3)cc2)CC1 | ALK | cell-free assay | – | – | 0.5 µM | remaining signal | 106%
Nc1ncc(-c2nc(N3CCOCC3)nc(N3CCOCC3)n2)c(C(F)F)n1 | ALK tyrosine kinase receptor (ALK, Homo sapiens, UniProt Q9UM73, L1196M) | cell-free assay | – | competition with immobilised ligand | 10 µM | remaining binding | 44%
COc1ncccc1-c1cnn2ccc(N3CCN(C(=O)OC(C)C)CC3)nc12 | ALK | binding | – | competition with immobilised ligand | 1 µM | remaining binding | 100%
